From ChEMBL document CHEMBL3414424, “Fluoroalkane thioheterocyclic derivatives and their antitumor activity” (Eur J Med Chem, 2015)
The source made the active and inactive calls. The rule behind the calls is not given here.

Tests used:
[1] = Cytotoxicity against human SH-SY5Y cells after 48 hrs by MTT assay; assay type: functional, cell-based
In short: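 SH-SY5Y, after overnight growth, were exposed continuously to compounds for 48 h in DMEM with 10% FBS. Then PBS washes, 4 h with 0.5 mg/ml MTT in serum-free DMEM, DMSO solubilization of formazan, and OD at 570 nm.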

HepG2 [2] = experiment: Cytotoxicity against human HepG2 cells after 48 hrs by MTT assay; assay type: functional, cell-based; conditions: HepG2, 48 h
In short: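 HepG2 kept in MEM with 10% FBS and 1% penicillin/streptomycin at 37 °C, 5% CO2. After overnight growth, cells were exposed continuously to compounds for 48 h in MEM with 10% FBS. They were then PBS-washed and given 0.5 mg/ml MTT in serum-free DMEM for 4 h. Formazan was dissolved in DMSO and read at 570 nm.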

MCF7 [3] = experiment: Cytotoxicity against human MCF7 cells after 48 hrs by MTT assay; assay type: functional, cell-based; conditions: MCF7, 48 h
In short: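 MCF-7 cells were grown overnight, then treated continuously for 48 h with compounds in DMEM containing 10% FBS. After two PBS washes, cells got 0.5 mg/ml MTT in serum-free DMEM for 4 h. Formazan was solubilized in DMSO and OD read at 570 nm.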

HepG2 [4] = experiment: Cytotoxicity against human HepG2 cells at 10 uM after 48 hrs by MTT assay; assay type: functional, cell-based
In short: (§1)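 After overnight plating, HepG2 cells (maintained in MEM/10% FBS/1% pen-strep, 37 °C, 5% CO2) were treated at a fixed compound concentration for 48 h in MEM plus 10% FBS. MTT was 0.5 mg/ml in serum-free DMEM for 4 h after PBS washes, with formazan taken up in DMSO. Absorbance at 570 nm gave percent proliferation inhibition, part of a dose-response series.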

MCF7 [5] = experiment: Cytotoxicity against human MCF7 cells at 10 uM after 48 hrs by MTT assay; assay type: functional, cell-based
In short: (§2)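 Percent proliferation inhibition of MCF-7 at a single concentration, taken from a dose-response series. Cells were plated overnight, then compound-treated for 48 h in DMEM + 10% FBS. They were washed with PBS and incubated 4 h with 0.5 mg/ml MTT in serum-free DMEM. Formazan was dissolved in DMSO and read at 570 nm.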

SH-SY5Y = experiment: Cytotoxicity against human SH-SY5Y cells at 10 uM after 48 hrs by MTT assay; assay type: functional, cell-based
In short: (§3)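 SH-SY5Y cells were grown overnight and treated for 48 h at the stated concentration in DMEM/10% FBS, as part of a dose-response series. After PBS washes, cells were incubated 4 h with 0.5 mg/ml MTT in serum-free DMEM. Formazan was dissolved in DMSO and read at 570 nm to give inhibition rate.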

[6] = Cytotoxicity against human SH-SY5Y cells at 5 uM after 48 hrs by MTT assay; assay type: functional; in short: as §3
MCF7 [7] = experiment: Cytotoxicity against human MCF7 cells at 5 uM after 48 hrs by MTT assay; assay type: functional; conditions: MCF7, 48 h; in short: as §2
HepG2 [8] = experiment: Cytotoxicity against human HepG2 cells at 5 uM after 48 hrs by MTT assay; assay type: functional; conditions: HepG2, 48 h; in short: as §1
[9] = Cytotoxicity against human SH-SY5Y cells at 1 uM after 48 hrs by MTT assay; assay type: functional; in short: as §3
HepG2 [10] = experiment: Cytotoxicity against human HepG2 cells at 1 uM after 48 hrs by MTT assay; assay type: functional, cell-based; in short: as §1
MCF7 [11] = experiment: Cytotoxicity against human MCF7 cells at 1 uM after 48 hrs by MTT assay; assay type: functional, cell-based; in short: as §2

Compound: O=S(=O)(CCC(F)(Cl)C(F)(F)Cl)c1nc2ccccc2s1 (stereo unspecified)
- IC50 [1]: 4.5 µM
- IC50 (HepG2 [2]): 4.5 µM
- IC50 (MCF7 [3]): 10.1 µM

Compound: CC(C)(c1nccs1)C(C#N)C#N
- IC50 [1]: > 120 µM
- IC50 (HepG2 [2]): > 120 µM
- IC50 (MCF7 [3]): > 120 µM

Compound: c1ccc2sc(SNC3CCCCC3)nc2c1
- IC50 [1]: > 120 µM
- IC50 (HepG2 [2]): 55 µM
- IC50 (MCF7 [3]): 89.2 µM

Compound: N#CC(C#N)Cc1nccs1
- IC50 [1]: > 120 µM
- IC50 (HepG2 [2]): > 120 µM
- IC50 (MCF7 [3]): > 120 µM

Compound: CC(=C(C#N)C#N)c1nccs1
- IC50 [1]: 68.8 µM
- IC50 (HepG2 [2]): 105 µM
- IC50 (MCF7 [3]): 110 µM

Compound: FC(F)=C(F)CCSc1ncc(Cl)s1
- IC50 [1]: > 120 µM
- IC50 (HepG2 [2]): > 120 µM
- IC50 (MCF7 [3]): > 120 µM

Compound: FC(F)(Cl)C(F)(Cl)CCSc1nc2ccccc2s1 (stereo unspecified)
- IC50 [1]: > 120 µM
- IC50 (HepG2 [2]): > 120 µM
- IC50 (MCF7 [3]): > 120 µM

Compound: c1ccc2sc(SN(C3CCCCC3)C3CCCCC3)nc2c1
- IC50 [1]: 69.1 µM
- IC50 (HepG2 [2]): > 120 µM
- IC50 (MCF7 [3]): > 120 µM

Compound: [O-][S+](CCC(F)(Cl)C(F)(F)Cl)c1nc2ccccc2s1 (stereo unspecified)
- IC50 [1]: 41.5 µM
- Activity (HepG2 [4]): Active
- Activity (MCF7 [5]): Active
- IC50 (HepG2 [2]): 13.5 µM
- Activity (SH-SY5Y): Active
- IC50 (MCF7 [3]): 17.1 µM

Compound: N#CC(C#N)=Cc1nccs1
- IC50 [1]: > 120 µM
- IC50 (HepG2 [2]): > 120 µM
- IC50 (MCF7 [3]): > 120 µM

Compound: O=S(=O)(CCC(F)=C(F)F)c1ccccn1
- IC50 [1]: > 120 µM
- IC50 (HepG2 [2]): > 120 µM
- IC50 (MCF7 [3]): > 120 µM

Compound: O=S(=O)(CCC(F)=C(F)F)c1nccs1
- IC50 [1]: > 120 µM
- IC50 (HepG2 [2]): > 120 µM
- IC50 (MCF7 [3]): > 120 µM

Compound: O=S(=O)(CCC(F)=C(F)F)c1nc2ccc(OC(F)F)cc2[nH]1
- IC50 [1]: > 120 µM
- IC50 (HepG2 [2]): > 120 µM
- IC50 (MCF7 [3]): > 120 µM

Compound: FC(F)(Cl)C(F)(Cl)CCSc1nc2ccc(Cl)cc2s1 (stereo unspecified)
- IC50 [1]: > 120 µM
- IC50 (HepG2 [2]): > 120 µM
- IC50 (MCF7 [3]): > 120 µM

Compound: [O-][S+](CCC(F)=C(F)F)c1ncc(-c2ccncc2)s1 (stereo unspecified)
- IC50 [1]: > 120 µM
- IC50 (HepG2 [2]): > 120 µM
- IC50 (MCF7 [3]): > 120 µM

Compound: Cn1c(SCCC(F)=C(F)F)nc(-c2ccncc2)cc1=O
- IC50 [1]: > 120 µM
- IC50 (HepG2 [2]): > 120 µM
- IC50 (MCF7 [3]): > 120 µM

Compound: FC(F)=C(F)CCSc1nc2ccccc2[nH]1
- IC50 [1]: > 120 µM
- IC50 (HepG2 [2]): > 120 µM
- IC50 (MCF7 [3]): > 120 µM

Compound: c1ccc2sc(SSc3nc4ccccc4s3)nc2c1 [BENZOTHIAZYL DISULFIDE]
- IC50 [1]: > 120 µM
- IC50 (HepG2 [2]): > 120 µM
- IC50 (MCF7 [3]): > 120 µM

Compound: COc1ccc2c(c1OC)C(=O)O[C@@H]2[C@H]1c2c(cc3c(c2OC)OCO3)CCN1C [NOSCAPINE]
- IC50 [1]: 80.3 µM

Compound: [O-][S+](CCC(F)=C(F)F)c1nccs1 (stereo unspecified)
- IC50 [1]: > 120 µM
- IC50 (HepG2 [2]): > 120 µM
- IC50 (MCF7 [3]): > 120 µM

Compound: [O-][S+](CCC(F)=C(F)F)c1nc2ccccc2o1 (stereo unspecified)
- inhibition at 5 µM [6]: 60%
- IC50 [1]: 0.4 µM
- IC50 (HepG2 [2]): 5.6 µM
- inhibition at 5 µM (MCF7 [7]): 20%
- IC50 (MCF7 [3]): 4.5 µM
- inhibition at 5 µM (HepG2 [8]): 60%

Compound: FC(F)=C(F)CCSc1nnc(S)s1
- IC50 [1]: > 120 µM
- IC50 (HepG2 [2]): > 120 µM
- IC50 (MCF7 [3]): > 120 µM

Compound: O=S(=O)(CCC(F)=C(F)F)c1nc2ccccc2[nH]1
- IC50 [1]: > 120 µM
- IC50 (HepG2 [2]): > 120 µM
- IC50 (MCF7 [3]): > 120 µM

Compound: O=S(=O)(CCC(F)=C(F)F)c1nc2ccccc2s1
- IC50 [1]: 2.64 µM
- inhibition at 1 µM [9]: 50%
- IC50 (HepG2 [2]): 3.71 µM
- inhibition (HepG2 [10]): inactive
- inhibition (MCF7 [11]): inactive
- IC50 (MCF7 [3]): 7.2 µM

Compound: CC(=O)O[C@H]1C(=O)[C@@]2(C)[C@H]([C@H](OC(=O)c3ccccc3)[C@]3(O)C[C@H](OC(=O)[C@H](O)[C@@H](NC(=O)c4ccccc4)c4ccccc4)C(C)=C1C3(C)C)[C@]1(OC(C)=O)CO[C@@H]1C[C@@H]2O [PACLITAXEL]
- IC50 (HepG2 [2]): 0.045 µM
- IC50 (MCF7 [3]): 0.032 µM

Compound: FC(F)=C(F)CCSc1nccs1
- IC50 [1]: > 120 µM
- IC50 (HepG2 [2]): > 120 µM
- IC50 (MCF7 [3]): > 120 µM

Compound: FC(F)=C(F)CCSc1ncc(-c2ccncc2)s1
- IC50 [1]: > 120 µM
- IC50 (HepG2 [2]): > 120 µM
- IC50 (MCF7 [3]): > 120 µM

Compound: FC(F)=C(F)CCSc1nc2ccccc2s1
- IC50 [1]: > 120 µM
- IC50 (HepG2 [2]): > 120 µM
- IC50 (MCF7 [3]): > 120 µM

Compound: O=S(=O)(CCC(F)(Cl)C(F)(F)Cl)c1nc2ccc(Cl)cc2s1 (stereo unspecified)
- IC50 [1]: 6 µM
- IC50 (HepG2 [2]): 6.1 µM
- IC50 (MCF7 [3]): 8.4 µM

Compound: CC(c1nccs1)C(C#N)C#N (stereo unspecified)
- IC50 [1]: > 120 µM
- IC50 (HepG2 [2]): > 120 µM
- IC50 (MCF7 [3]): > 120 µM

Compound: O=S(=O)(CCC(F)=C(F)F)c1ncc(-c2ccncc2)s1
- IC50 [1]: > 120 µM
- IC50 (HepG2 [2]): > 120 µM
- IC50 (MCF7 [3]): > 120 µM

Compound: [O-][S+](CCC(F)=C(F)F)c1nc2ccccc2[nH]1 (stereo unspecified)
- IC50 [1]: > 120 µM
- IC50 (HepG2 [2]): > 120 µM
- IC50 (MCF7 [3]): > 120 µM

Compound: FC(F)=C(F)CCSc1nc2ccc(OC(F)F)cc2[nH]1
- IC50 [1]: > 120 µM
- IC50 (HepG2 [2]): > 120 µM
- IC50 (MCF7 [3]): > 120 µM

Compound: FC(F)=C(F)CCSc1ccccn1
- IC50 [1]: > 120 µM
- IC50 (HepG2 [2]): > 120 µM
- IC50 (MCF7 [3]): > 120 µM

Compound: N#CC(C#N)(CCC(F)=C(F)F)Cc1nccs1
- IC50 [1]: > 120 µM
- IC50 (HepG2 [2]): > 120 µM
- IC50 (MCF7 [3]): > 120 µM

Compound: FC(F)=C(F)CCSc1nc2ccccc2o1
- IC50 [1]: > 120 µM
- IC50 (HepG2 [2]): > 120 µM
- IC50 (MCF7 [3]): > 120 µM

Compound: [O-][S+](CCC(F)(Cl)C(F)(F)Cl)c1nc2ccc(Cl)cc2s1 (stereo unspecified)
- IC50 [1]: 2.1 µM
- inhibition at 1 µM [9]: 50%
- IC50 (HepG2 [2]): 6.9 µM
- inhibition (HepG2 [10]): inactive
- inhibition (MCF7 [11]): inactive
- IC50 (MCF7 [3]): 12.2 µM

Compound: CC(c1nccs1)C(C#N)(C#N)CCC(F)=C(F)F (stereo unspecified)
- IC50 [1]: > 120 µM
- IC50 (HepG2 [2]): > 120 µM
- IC50 (MCF7 [3]): > 120 µM

Compound: [O-][S+](CCC(F)=C(F)F)c1nc2ccccc2s1 (stereo unspecified)
- IC50 [1]: 7 µM
- IC50 (HepG2 [2]): 4.7 µM
- IC50 (MCF7 [3]): 8.6 µM
